# Assay results as given in the RNAGym collection of RNA variant scans (doi:10.1126/science.aae0568).
# Variants at the floor of the assay were thinned out.
# B1: tRNA (parent)
# chain: GUUCCGUUGGCGUAAUGGUAACGCGUCUCCCUCCUAAGGAGAAGACUGCGGGUUCGAGUCCCGUACGGAACG
# Variants of: B1
# Assay: yeast fitness relative to wild type (ratio to wild type); higher = fitter; tRNA-Arg(CCU), competitive growth, 37 C, YPD
# Procedure, shortened: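 Genotype frequency changes were the basis for Darwinian fitness relative to wild type. The frequencies came from 100-nucleotide paired-end sequencing of gene amplicons from the start population and each end population of pooled yeast strains with tRNA-Arg(CCU) gene variants at the native locus. Competition ran in YPD at 37°C for 24 hours in six replicates, genotypes needed ≥ 100 starting reads, and estimates < 0.5 were set to 0.5.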
row,Variant,yeast fitness
1,GUUCCGUUGGCGUAAUGGUAACGCGUCUCCCUACUAUGGAGAAGACUGCGGGUUCGCGUCCCGUACGGAACG [C33A A37U A57C],≤ 0.5
2,GUUCCGUUGGCGUAAUGGUAACGCGUCUCCCUACUAUGGAGAAGACUGCGGGUUCGGGUCCCGUACGGAACG [C33A A37U A57G],0.545
3,GUUCCGUUGGCGUAAUGGUAACGCGUCUCCCUACUAAGGAGAAGACUGCGAGUUCGAGUCCCGUACGGAACG [C33A G51A],0.659
4,GUUCCGUUGGCGUAAUGGUAACGCGUCUCCCUACUAAGGAGGAGACUGCGGGUUCGAGUCCCGUACGGAUCG [C33A A42G A70U],≤ 0.5
5,GUUCCGUUGGCGUAAUGGUAACGCGUCUCCCUACUAAGGAGAAGACUGCGGGUUCGAGUUCCGUACGGAACG [C33A C60U],≤ 0.5
6,GUUCCGUUGGCGUAAUGGUAACGCGUCUCCCUACUAAGCAGAAGACUGCGGGUUCGAGUCCCGUACGGAACG [C33A G39C],0.677
7,GUUCCGUUGGCGUAAUGGUAACGCGUCUCCCUACUAACGAGAAGACUGCAGGUUCGAGUCCCGUACGGAACG [C33A G38C G50A],≤ 0.5
8,GUUCCGUUGGCGUAAUGGUAACGCGUCUCCCGCCAAAGGAGAAGACUGCGGGUUCGAGUCCCGUACGGAACG [U32G U35A],≤ 0.5
9,GUUCCGUUGGCGUAAUGGUAACGCGUCUCCCGCCUAAGGAGAAGACUGCGGGUUCGAGUCCCGUACAGAACG [U32G G67A],0.643
10,GUUCCGUUGGCGUAAUGGUAACGCGUCUCCCGCCUAAGGAGAAGACUGCGGGUUCGAGUCCCGUACUGAACG [U32G G67U],0.547
11,GUUCCGUUGGCGUAAUGGUAACGCGUCUCCCUACUAAGGAGAAGACUGUGGGUUGGAGUCCCGUACGGAACG [C33A C49U C55G],≤ 0.5
12,GUUCCGUUGGCGUAAUGGUAACGCGUCUCCCUACUAAGGAGAAAACUGCGGGUUCGAGUCCCGUACGGACCG [C33A G44A A70C],0.547
13,GUUCCGUUGGCGUAAUGGUAACGCGUCUCCCUAGUAAGGAGAAGACUGCGGGUUCGUGUCCCGUACGGAACG [C33A C34G A57U],≤ 0.5
14,GUUCCGUUGGCGUAAUGGUAACGCGUCUCCCUACUAAGCAGGAGACUGCGGGUUUGGGUCCCGUACGGAACG [C33A G39C A42G C55U A57G],0.585
15,GUUCCGUUGGCGUAAUGGUAACGCGUCUCCCUACUAAGGAGAAAACUGCGGGUUCGAGUCCCGUACGGAACG [C33A G44A],0.617
16,GUUCCGUUGGCGUAAUGGUAACGCGUCUCCCUACUAAGGAGAAAACUGCGGGUUCGAGUCCCGUACGUAACG [C33A G44A G68U],≤ 0.5
17,GUUCCGUUGGCGUAAUGGUAACGCGUCUCCCUACUAAGGAGAAGACUGCGGGUUUGAGUCACGUACGGAACG [C33A C55U C61A],0.559
18,GUUCCGUUGGCGUAAUGGUAACGCGUCUCCCUACUAAGGAGAAGACUGCGGGUUGGAGUCCCGUACGGCACG [C33A C55G A69C],≤ 0.5
19,GUUCCGUUGGCGUAAUGGUAACGCGUCUCCCUACUAAGGAGAAGACUGAGGGUUCGAGUCCCGUACGGAACG [C33A C49A],0.597

row,Variant,yeast fitness
1,GUUCCGUUGGCGUAAUGGUAACGCGUCUCCCUACUAAGGAGAAGAAUGCGGGUUCGAGUCGCGUACGGGACG [C33A C46A C61G A69G],≤ 0.5
2,GUUCCGUUGGCGUAAUGGUAACGCGUCUCCCUACUAAGGAGAAGACUGCCGGCUCGAGUCCCGCACGUAACG [C33A G50C U53C U64C G68U],0.586
3,GUUCCGUUGGCGUAAUGGUAACGCGUCUCCCUACUAAGGAGAAGACUGUGGGUUCGAGUCCGGUACGGAACG [C33A C49U C62G],0.735
4,GUUCCGUUGGCGUAAUGGUAACGCGUCUCCCUACUAAAGCGAGGACUGCGCGUUCGAGUCGCGUACGGAACG [C33A G38A A40C A43G G51C C61G],≤ 0.5
5,GUUCCGUUGGCGUAAUGGUAACGCGUCUCCCGCCAAAGGAGAAGACUGCGGGUUCGAGUCCCGUUCGGAACG [U32G U35A A65U],≤ 0.5
6,GUUCCGUUGGCGUAAUGGUAACGCGUCUCCCUACUAAGGAAAAGACUGCGGGUUCGAGUCCCGUACGGAACG [C33A G41A],0.635
7,GUUCCGUUGGCGUAAUGGUAACGCGUCUCCCUACUCAGGAGAAGACUGCGGGUUCGAGUCCCCUAGGGAACG [C33A A36C G63C C66G],0.53
8,GUUCCGUUGGCGUAAUGGUAACGCGUCUCCCUACUACGGAGAAGACUGCGGGUUCGAGUCCCAUACGGAACG [C33A A37C G63A],≤ 0.5
9,GUUCCGUUGGCGUAAUGGUAACGCGUCUCCCUACUAAGGAGAAGACUGCGGGUUCGUGUCCCGUAUGGAACG [C33A A57U C66U],0.555
10,GUUCCGUUGGCGUAAUGGUAACGCGUCUCCCUACUCAGGAGAAGACUACGGGUUCGAGUCCCGUAGGGAACG [C33A A36C G48A C66G],≤ 0.5
11,GUUCCGUUGGCGUAAUGGUAACGCGUCUCCCUACUUAGGAAAAGACUACGGGUUCGAGUCCCGUACGGAACG [C33A A36U G41A G48A],≤ 0.5
12,GUUCCGUUGGCGUAAUGGUAACGCGUCUCCCUACUAAGGAGAAAACUGCGGGUUCGAGUCCCGGACGGAACG [C33A G44A U64G],≤ 0.5
13,GUUCCGUUGGCGUAAUGGUAACGCGUCUCCCUACUAAGGAGAGGCCUGCGGGUUCGAGUCCCGUACGGAACG [C33A A43G A45C],≤ 0.5
14,GUUCCGUUGGCGUAAUGGUAACGCGUCUCCCUACUAAGGAGAAGACUGCGGGUUCGAGUCGCGUACGGAACG [C33A C61G],0.775
15,GUUCCGUUGGCGUAAUGGUAACGCGUCUCCCUACUAAGGAGAAGACUGCUGGUUCGAGUCCCGUACGGAACG [C33A G50U],0.524
16,GUUCCGUUGGCGUAAUGGUAACGCGUCUCCCUACUAAGGUGAAGACUGCGUGUUCGAGUCCCGAACGGAACG [C33A A40U G51U U64A],≤ 0.5
17,GUUCCGUUGGCGUAAUGGUAACGCGUCUCCCUACUAAGGAGAAGACUGCGGGUUGGAGUCCCGUAUGGAACG [C33A C55G C66U],≤ 0.5
18,GUUCCGUUGGCGUAAUGGUAACGCGUCUCCCUACUAAGGAGAAGACUGGGGGUUCGAGUCCCGUACCGAACG [C33A C49G G67C],0.548
